Bioassay records from PubChem BioAssay.
APJ antag – APJ receptor antagonism; P35414; CHO-K1 APJ beta-arrestin complementation, luminescence; inhibition, % at 20 µM; 330,000 tested, 0.32% active; AID 2521;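 active means inhibition above about 40% at 20 µM, limit read from the data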;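 further: cells challenged with 10 nM apelin-13 agonist together with compound; plate controls were apelin-13 plus DMSO wells for no effect and DMSO wells lacking apelin-13 for full effect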
Target sequence (P35414 whole entry, looked up): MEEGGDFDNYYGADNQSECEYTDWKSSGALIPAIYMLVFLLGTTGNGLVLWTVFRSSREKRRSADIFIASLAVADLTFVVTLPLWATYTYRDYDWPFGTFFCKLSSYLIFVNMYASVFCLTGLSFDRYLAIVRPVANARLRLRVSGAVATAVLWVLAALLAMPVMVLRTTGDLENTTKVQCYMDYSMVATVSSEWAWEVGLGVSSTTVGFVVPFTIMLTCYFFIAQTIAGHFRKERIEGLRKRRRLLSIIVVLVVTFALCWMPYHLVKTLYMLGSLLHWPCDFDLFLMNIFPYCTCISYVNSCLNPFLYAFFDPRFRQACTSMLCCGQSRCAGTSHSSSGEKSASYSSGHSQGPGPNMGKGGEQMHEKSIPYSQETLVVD
CCR6 antagonist – antagonists of human CCR6 receptor; CHO-K1 CCR6 PathHunter beta-arrestin, luminescence, CCL20-stimulated; P51684; inhibition, % at 20 µM; 340,000 tested, 0.49% active;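 active means compounds whose inhibition of the agonist-driven luminescence signal at 20 µM reaches about 50%, limit read from the data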;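 further: cells stimulated with CCL20 at 14 nM final; plate controls were DMSO with CCL20 for no effect and DMSO without agonist for full effect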
m5-HT2A agonist – activates the mouse 5-HT2A serotonin receptor; CHO-K1 mHTR2A beta-arrestin complementation, luminescence; percent of 30 µM serotonin response; activation, % at 7.6 µM; 360,000 tested, 0.66% active; AID 624169;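 active means activation above a run cutoff, the mean activation of all tested compounds plus 3 SD, cut at about 14% in these data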;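 further: 0% = plate median of compound wells and 100% = 30 µM serotonin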
APJ ag – agonists of human APJ apelin receptor | P35414 | CHO-K1 APJ PathHunter beta-arrestin, luminescence; 0% DMSO wells, 100% apelin | activation, % at 20 µM | 330,000 tested, 0.11% active | AID 2520;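 active means activation more than six SD over the plate average, tested at 20 µM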;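 further: 0% = DMSO alone and 100% = apelin-13 at 10 nM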
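Assay system: CHO-K1 cells stably expressing ProLink-tagged human APJ and arrestin–beta-gal acceptor. Compound dosing: 20 µM single point, 1% DMSO. Times: 16-18 h seeding, 90 min dark compound exposure, 60 min detection. Detection: beta-gal luminescence. Evaluation: APJ–arrestin association signal. Controls: negative DMSO alone, positive Apelin-13 at 10 nM.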
EBI2 block – EBI2 (human) antagonism | P32249 | EBI2 beta-arrestin recruitment, luminescence, 7a,25-OHC stimulated | inhibition, % at 5 µM | 360,000 tested, 0.81% active; in the data active means inhibition above about 38%;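 further: enzyme fragment complementation signal reports receptor beta-arrestin coupling in cells; 0% = agonist plus DMSO wells and 100% = wells without agonist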
CXCR6 inh – CXCR6 (human) receptor inhibition | CHO-K1 PathHunter CXCR6 beta-arrestin, luminescence | 360,000 tested, 0.36% active | inhibition, % at 20 µM | O00574; in the data active means inhibition above about 34%, passing the limit was not always enough;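 further: antagonist mode with CXCL16 agonist at 10 nM final; 0% = 10 nM CXCL16 with DMSO and 100% = unstimulated wells without agonist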
Target sequence (O00574 whole entry, looked up): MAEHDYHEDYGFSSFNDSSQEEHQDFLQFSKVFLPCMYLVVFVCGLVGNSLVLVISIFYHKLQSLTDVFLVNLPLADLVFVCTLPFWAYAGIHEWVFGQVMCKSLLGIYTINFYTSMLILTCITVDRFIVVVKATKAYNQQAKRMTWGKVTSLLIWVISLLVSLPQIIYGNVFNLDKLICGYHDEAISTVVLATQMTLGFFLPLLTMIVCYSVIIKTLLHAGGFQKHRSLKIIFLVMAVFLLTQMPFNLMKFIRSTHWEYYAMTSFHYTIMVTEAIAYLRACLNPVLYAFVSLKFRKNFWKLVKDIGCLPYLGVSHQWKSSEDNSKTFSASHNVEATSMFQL
MOR ag counter – counter-screen for mouse HTR2A agonists: human mu opioid receptor agonists; 2,300 tested, 5.3% active; AID 624380; U2OS OPRM1 beta-arrestin PathHunter, luminescence; DMSO 0%, DAMGO 9.3 µM 100%; activation, % at 9.3 µM; shares compounds with m5-HT2A agonist;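 active means mean activation above the mean of DMSO-only wells plus 3 SD, cut at about 0.5% in these data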
HTR2A ag conf – mouse HTR2A agonism confirmed. shares compounds with m5-HT2A agonist. CHO-K1 PathHunter beta-arrestin recruitment, luminescence; DMSO 0%, 30 µM serotonin 100%. activation, % at 7.6 µM. 2,300 tested, 19% active;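 active means mean activation across triplicates above the hit threshold derived in the original primary screen, cut at about 15% in these data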
Starred values were filed as active, the others as inactive; / = no result given. An excerpt weighted towards active compounds, which were near 2.2% of everything screened.

SMILES	APJ antag	CCR6 antagonist	m5-HT2A agonist	APJ ag	EBI2 block	CXCR6 inh	MOR ag counter	HTR2A ag conf
Cc1cc(NCc2ccccc2)nc2ccccc12	14.4	8.1	-8.8	-1.1	2.7	-5.9	/	/
ClC1=CN(C2=NCCC2)CC1	/	/	1.7	/	-4.5	2.3	/	/
CN(Cc1ccccc1)N=Nc1ccccc1	/	/	4.5	/	6.1	-0.3	/	/
CCc1nc2ccc(C(=O)N3CCN(C(=O)c4ccco4)CC3)cn2c1N(CCC(C)C)CCN(C)C	/	/	11.4	/	-1.9	-0.4	/	/
CN(C(=O)C1CCN(S(=O)(=O)c2cccs2)CC1)c1ccccc1	6.6	-17.1	-1.8	0.7	-3.4	5.9	/	/
O=C(NC(=S)Nc1ccccc1N1CCCCC1)c1ccc(F)cc1Cl	2.0	31.4	16.8*	-2.4	6.3	15.6	-0.5	-5.2
CC(=O)N1N=C(c2c(-c3ccccc3)c3cc(Br)ccc3[nH]c2=O)CC1c1ccco1 (centres undefined)	2.6	7.5	24.5*	-0.1	9.5	4.4	0.5	29.5*
Cc1occc1C(=O)N1CCCC(Nc2ccc(F)cc2)C1 (centres undefined)	13.0	11.6	4.6	-0.2	3.0	-6.4	/	/
Cc1ccc2nccc(C(=O)N3CCCC(Nc4ccc(F)cc4)C3)c2c1 (centres undefined)	1.6	4.6	17.6*	-4.6	2.2	11.0	-0.6	-2.2
COc1ccc(CC(=O)OCC(=O)NC2CCCCC2)cc1OC	11.3	9.5	20.4*	-2.3	-3.7	2.5	-0.5	-2.2
O=C(CN1C(=O)NC2(CCCC2)C1=O)NCc1ccc(F)cc1	1.3	-4.0	1.8	-0.9	-4.7	6.6	/	/
CC(C)(C)Nc1nc(NCc2cccnc2)nc(N2CCOCC2)n1	-7.2	2.6	-1.1	2.7	1.1	-2.5	/	/
C=C(C)c1cccc(C(C)(C)NC(=O)N2CCN(C)CC2)c1	2.6	-3.8	-2.9	-5.8	3.2	-7.5	/	/
CC(C)c1cc(NCC2CCCO2)n2c(nc3ccccc32)c1C#N (centres undefined)	-3.6	-5.8	17.2*	-0.4	-70.2	7.9	0.8*	24.5*
CC1(C(=O)NS(=O)(=O)c2cccc(F)c2)CCN1C(=O)CCc1ccccc1 (centres undefined)	/	/	0.2	/	-5.6	-3.2	/	/
Cc1cccc2nc(-c3cccc(NC(=O)c4ccc(Cl)cc4)c3)cn12	-72.4	7.5	21.9*	-3.1	2.7	13.2	-0.7	-3.6
CN(C)c1ccc(CC(=O)N2CCCCC2c2cc(C(=O)Nc3cccc4c3CCCC4)no2)cc1 (centres undefined)	/	/	11.6	/	32.5	9.4	/	/
CC(=O)Nc1ccc(S(=O)(=O)NCCC(=O)N2CCN(C(c3ccccc3)c3ccccc3)CC2)cc1	-4.4	10.2	15.9*	5.1	2.4	4.0	-0.5	-4.7
Nc1ccc(Nc2nc(-c3cc4ccccc4oc3=O)cs2)cc1	-42.3	10.9	2.8	-1.8	12.2	-5.9	/	/
O=C(CC[C@H]1O[C@@H](n2ccc(=O)[nH]c2=O)[C@H](O)[C@@H]1O)N[C@@H](Cc1ccccc1)C(=O)NCc1ccccc1	/	/	-5.8	/	-5.6	-1.3	/	/
Cc1cc(OCC(=O)OCC(=O)N2CCCc3ccccc32)ccc1Cl	/	/	8.3	/	7.6	2.9	/	/
O=C(CC1(O)C(=O)Nc2ccccc21)c1ccccc1O (centres undefined)	-1.0	12.1	20.7*	-4.4	-16.7	-6.6	-1.3	-3.0
O=C1CCSC2=C1SCc1sccc12	/	/	-1.3	/	-5.8	-16.3	/	/
Cc1ccsc1C(=O)OCC(=O)NCC1CCCO1 (centres undefined)	8.2	-6.7	18.4*	-1.9	-13.2	7.4	-0.6	-1.9
c1ccc(CN2CCN(c3ncccn3)CC2)cc1	13.4	-3.3	34.7*	-3.4	-3.0	-1.5	-0.4	97.9*
SMILES	APJ antag	CCR6 antagonist	m5-HT2A agonist	APJ ag	EBI2 block	CXCR6 inh	MOR ag counter	HTR2A ag conf
Cc1[nH]c(=O)[nH]c(=O)c1S(=O)(=O)N1CCCC(C(=O)N2CCC(Cc3ccccc3)CC2)C1 (centres undefined)	6.3	-0.4	19.3*	-2.5	-7.8	-10.7	-0.5	-4.5
COc1ccc(OC)c(C2=Nn3c(nnc3-c3ccco3)SC2)c1	16.5	14.5	2.3	-0.3	31.6	10.7	/	/
Cc1ccc2c(c1)[C@H]1[C@H](CO2)[C@H](c2ccccc2)[C@]2(C)C(=O)N(CC3CCCO3)CC(=O)N12 (some centres undefined)	-1.9	5.0	17.7*	-2.2	-1.9	4.7	-0.5	-2.8
O=C(NCc1ccccc1)C(c1ccccc1)n1c(C2CC2)nc2ccccc21 (centres undefined)	/	/	-4.7	/	3.8	/	/	/
COc1ccc(COCC(O)CN2CCc3ccccc3C2)cc1OC (centres undefined)	-18.5	-4.3	21.4*	1.4	10.8	0.4	-0.1	4.2
CC(C)(C)n1nnnc1C(c1cc2ccccc2o1)N(CCC#N)Cc1ccccc1 (centres undefined)	/	/	42.0*	/	24.8	-0.7	-0.6	-6.3
CSCCCc1cn([C@@H](CO)C(=O)NCCCCCCCCCCC(=O)N2CCNCC2)nn1	7.3	-9.0	23.8*	-0.9	-5.9	-2.0	-0.6	-2.8
COc1cc(NC(=O)c2ccc3c(SCC(=O)O)c4c(nc3c2)CCCC4)cc(OC)c1OC	6.4	14.7	14.9*	-1.6	-7.5	8.5	-0.6	-3.5
N#CC1(NC(=O)CSc2ccccn2)CCCCC1	11.8	3.5	14.6*	0.7	-6.8	-0.5	-0.6	-3.5
CCC(C)(C)n1nnnc1C(c1ccc(O)c(OC)c1)N1CCN(c2nc3ccccc3s2)CC1 (centres undefined)	-17.1	-11.7	23.7*	-2.0	-1.5	-6.7	-0.6	7.1
O=C(Oc1ccc(-c2nnco2)cc1)c1cc(S(=O)(=O)N2CCOCC2)ccc1F	/	/	0.2	/	-0.9	7.8	/	/
CCNC(=O)C1(C)CCN(C(=O)c2cc(F)cc(F)c2)C1 (centres undefined)	/	/	-0.7	/	5.4	3.9	/	/
CCC(=O)N1CCC2(CC1)Oc1ccc(Cl)cc1C(=O)C21CC(c2ccccc2)=NO1 (centres undefined)	-2.5	10.8	1.5	3.9	13.3	7.9	/	/
COc1ccc(N(C)C(=O)c2ccc(NC(=O)CCS(=O)(=O)c3cccs3)cc2)cc1	-3.6	7.6	15.2*	-1.7	5.1	-2.9	-0.6	-1.4
